Measurements: PMC6988732 (The Biochemical journal, 2013)
Positions count from the first letter of the chain named. Values joined by “and” are separate entries in the source; they are usually repeats but may differ in a detail not shown here. Equal values may be shown once. Read-outs that look alike come from different tables or passages of the source.

Assays:
PKCθC1B Q258G = target: T1, PKCθC1B Q258G (Mus musculus, UniProt Q02111, Q258G); test: [3H]PDBu binding assay
T1 sequence (Q02111 232-281 Q258G): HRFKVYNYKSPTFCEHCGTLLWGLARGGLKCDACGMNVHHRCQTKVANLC
Outline: (§1)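 GST-cleaved mouse PKCθ C1B (residues 232–281), E. coli-expressed, affinity/gel-filtration purified. PEG-precipitation [3H]PDBu binding; Kd from saturable plus linear non-specific fit. Ki: [3H]PDBu at 2–5-fold each construct's Kd, DOG or SAG 1–100000 nM, dried from chloroform with phospholipid, sonicated. PS dependence: total phospholipid 100 μg/ml, PS 0–100%, remainder PC, relative to 100% PS. Means ± S.E.M., three independent experiments.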

PKCδC1B W252K = details: cited from earlier work
PKCθC1B L255G = target: T2, PKCθC1B L255G (Mus musculus, UniProt Q02111, L255G); test: [3H]PDBu binding assay
T2 sequence (Q02111 232-281 L255G): T1 sequence (Q02111 232-281 Q258G) with L24G, G27Q
Outline: as §1

PKCδC1B L250R = details: cited from earlier work
PKCθC1B Y239A = target: T3, PKCθC1B Y239A (Mus musculus, UniProt Q02111, Y239A); test: [3H]PDBu binding assay
T3 sequence (Q02111 232-281 Y239A): T1 sequence (Q02111 232-281 Q258G) with Y8A, G27Q
Outline: as §1

PKCδC1B L255K = details: cited from earlier work
PKCθC1B T243A = target: T4, PKCθC1B T243A (Mus musculus, UniProt Q02111, T243A); test: [3H]PDBu binding assay
T4 sequence (Q02111 232-281 T243A): T1 sequence (Q02111 232-281 Q258G) with T12A, G27Q
Outline: as §1

PKCδC1B L250K = details: cited from earlier work
PKCδC1B W252G = details: PKCδC1B mutant homologous to W253G; ref Supplementary Table S1; cited from earlier work
PKCθC1B wild-type = target: T5, PKCθC1B wild-type (Mus musculus, UniProt Q02111); test: [3H]PDBu binding assay
T5 sequence (Q02111 232-281): T1 sequence (Q02111 232-281 Q258G) with G27Q
Outline: as §1

PKCδC1B L250D = details: in the presence or absence of PS; cited from earlier work
PKCδC1B Y238G = details: PKCδC1B mutant homologous to Y239A; ref Supplementary Table S1; cited from earlier work
PKCδC1B = details: cited from earlier work
PKCθC1B W253G = target: T6, PKCθC1B W253G (Mus musculus, UniProt Q02111, W253G); test: [3H]PDBu binding assay
T6 sequence (Q02111 232-281 W253G): T1 sequence (Q02111 232-281 Q258G) with W22G, G27Q

PKCδC1B L255D = details: in the presence or absence of PS; cited from earlier work
PKCδC1B L254G = details: PKCδC1B mutant homologous to L255G; ref Supplementary Table S1; cited from earlier work

## CCCC(=O)O[C@@H]1[C@@H](C)[C@@]2(O)[C@@H](C=C(CO)C[C@]3(O)C(=O)C(C)=C[C@@H]23)[C@@H]2C(C)(C)[C@]12OC(=O)CCC [PDBu, phorbol 12,13-dibutyrate]
PKCθC1B Q258G; PS/PC mixture, total phospholipid 100 μg/ml, Q258G
  PDBu binding at 50% PS relative to the level at 100% PS: 85.7%
PKCθC1B Q258G; Q258G vs wild-type PKCθC1B (Kd for PDBu, Ki for DOG/SAG)
  reduction in binding affinity compared with the wild-type: 1720 fold
PKCθC1B Q258G; read-out: PDBu Kd, PKCθ C1B Q258G, mean ± S.E.M.
  Kd: 670 ± 150 nM
PKCδC1B W252K; 50% PS
  activity at 50% PS as percent of the maximum activity: approximately 55%
PKCδC1B W252K; in the absence of the PS
  binding affinity compared with the wild-type: remained almost the same
PKCδC1B W252K; in the presence of PS
  effect on PDBu binding compared with the wild-type: 3 fold
PKCθC1B L255G; L255G vs wild-type PKCθC1B (Kd for PDBu, Ki for DOG/SAG)
  reduction in binding affinity compared with the wild-type: 11.4 fold and 11 fold
PKCθC1B L255G; PS/PC mixture, total phospholipid 100 μg/ml, L255G
  PDBu binding at 50% PS relative to the level at 100% PS: 92.8%
PKCθC1B L255G; PS/PC mixtures, L255G, decrease at 100% PS
  PS percentage giving maximal [3H]PDBu binding: 50–75%
PKCθC1B L255G; read-out: PDBu Kd, PKCθ C1B L255G, mean ± S.E.M.
  Kd: 4.44 ± 0.56 nM
PKCδC1B L250R; in the absence of lipid
  reduction in PDBu binding: 6.6 fold
PKCδC1B L250R; in the presence of lipid
  reduction in PDBu binding: 340 fold
PKCθC1B Y239A; PS/PC mixture, total phospholipid 100 μg/ml, Y239A
  PDBu binding at 50% PS relative to the level at 100% PS: 130.7%
PKCθC1B Y239A; PS/PC mixtures, Y239A, decrease at 100% PS
  PS percentage giving maximal [3H]PDBu binding: 50–75%
PKCθC1B Y239A; Y239A vs wild-type PKCθC1B (Kd for PDBu, Ki for DOG/SAG)
  reduction in binding affinity compared with the wild-type: 8.51 fold and 9 fold
PKCθC1B Y239A; read-out: PDBu Kd, PKCθ C1B Y239A, mean ± S.E.M.
  Kd: 3.32 ± 0.34 nM
PKCδC1B L255K; in the absence of lipid
  reduction in PDBu binding: 2.9 fold
PKCδC1B L255K; in the presence of lipid
  reduction in PDBu binding: 250 fold
PKCθC1B T243A; PS/PC mixture, total phospholipid 100 μg/ml, T243A
  PDBu binding at 50% PS relative to the level at 100% PS: 98.2%
PKCθC1B T243A; T243A vs wild-type PKCθC1B (Kd for PDBu, Ki for DOG/SAG)
  reduction in binding affinity compared with the wild-type: 1.64 fold
PKCθC1B T243A; read-out: PDBu Kd, PKCθ C1B T243A, mean ± S.E.M.
  Kd: 0.64 ± 0.06 nM
PKCδC1B L250K; in the absence of the PS
  binding affinity compared with the wild-type: remained almost the same
PKCδC1B L250K; in the presence of PS
  effect on PDBu binding compared with the wild-type: 3 fold
PKCδC1B W252G
  reduction in affinity for PDBu compared with the wild-type: 31 fold
PKCθC1B wild-type; 5% PS in PS/PC, relative to binding at 100% PS
  [3H]PDBu binding at 5% PS: Approximately 30%
PKCθC1B wild-type; 100% PC (0% PS)
  [3H]PDBu binding in 100% PC: essentially no binding
PKCθC1B wild-type; PS/PC mixture, total phospholipid 100 μg/ml, PKCθC1B
  PDBu binding at 50% PS relative to the level at 100% PS: 90.5%
PKCθC1B wild-type; read-out: PDBu Kd, PKCθ C1B WT, mean ± S.E.M. of triplicate independent experiments
  Kd: 0.39 ± 0.2 nM
PKCδC1B L250D
  effect of mutation on strong binding of PDBu: completely abolished
PKCδC1B Y238G
  reduction in the binding affinity compared with the wild-type: 60 fold
PKCδC1B
  activity at 50% PS: approximately 100%
PKCθC1B W253G; PS/PC mixture, total phospholipid 100 μg/ml, W253G
  PDBu binding at 50% PS relative to the level at 100% PS: 59.3%
PKCθC1B W253G; W253G vs wild-type PKCθC1B (Kd for PDBu, Ki for DOG/SAG)
  reduction in binding affinity compared with the wild-type: 7.56 fold and 8 fold
PKCθC1B W253G; read-out: PDBu Kd, PKCθ C1B W253G, mean ± S.E.M.
  Kd: 2.95 ± 0.19 nM
PKCδC1B L255D
  effect of mutation on strong binding of PDBu: completely abolished
PKCδC1B L254G
  reduction in affinity for PDBu compared with the wild-type: > 1000 fold
